# Rows were chosen to be rich in hits. Some 3% of all compounds tested hit in one or more screens of this group.
# Wee1 degr inh: human Wee1 degradation inhibition, primary screen | P30291 | HeLa Luc-Wee1K328M stability, luciferase luminescence; 100% = proteasome inhibitor MG132 effect | reporter increase, % at 5 µM | actives 1.2% (n = 220,000);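 active = activation above the mean of all tested compounds plus 3 SD, set per screening run, cut at about 8.8% in these data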;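 also: cells exposed to compound for 20 h before luminescence read; 0% = DMSO alone and 100% = MG132 at 30 µM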
# Target sequence (P30291 whole entry K328M): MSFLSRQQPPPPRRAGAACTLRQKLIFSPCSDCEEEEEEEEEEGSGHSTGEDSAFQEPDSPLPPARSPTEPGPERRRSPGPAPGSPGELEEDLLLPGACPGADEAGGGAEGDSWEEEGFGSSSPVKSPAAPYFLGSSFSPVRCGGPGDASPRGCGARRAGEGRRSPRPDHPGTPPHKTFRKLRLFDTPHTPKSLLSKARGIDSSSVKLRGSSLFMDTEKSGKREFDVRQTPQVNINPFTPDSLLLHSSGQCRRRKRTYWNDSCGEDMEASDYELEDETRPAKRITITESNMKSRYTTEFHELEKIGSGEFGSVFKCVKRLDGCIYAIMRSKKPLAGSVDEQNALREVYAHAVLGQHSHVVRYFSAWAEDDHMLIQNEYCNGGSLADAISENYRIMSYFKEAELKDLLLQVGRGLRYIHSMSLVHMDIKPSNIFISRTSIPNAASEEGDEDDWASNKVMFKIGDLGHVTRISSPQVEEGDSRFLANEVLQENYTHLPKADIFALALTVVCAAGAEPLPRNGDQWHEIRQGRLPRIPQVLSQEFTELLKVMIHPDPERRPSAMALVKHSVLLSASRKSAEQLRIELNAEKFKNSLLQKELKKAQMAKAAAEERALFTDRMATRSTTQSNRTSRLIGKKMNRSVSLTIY
# NPY1 pot ag: human NPY-Y1 potentiation or agonism, primary screen; P25929; NPY-Y1 expressing cells, potentiator/agonist activation; activation, % at 3.6 µM; actives 0.37% (n = 220,000); AID 1304; in the data active = activation above about 33%, passing the limit was not always enough;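 also: cells stimulated with NPY at EC10 then isoproterenol at EC100; 0% = low agonist plus stimulus and 100% = saturating agonist plus stimulus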
# Hsp70 act: transcriptional activators of Hsp70 | HeLa Hsp70 promoter luciferase reporter, luminescence; scaled: vehicle 0, proteasome-inhibitor control 100% | activation, % at 10 µM | actives 0.04% (n = 200,000) | AID 1203;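 active = activation above the mean across all tested compounds plus 3 SD, cutoff set per campaign, cut at about 5.5% in these data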;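 also: 100% = MG132 at 30 µM as the positive control and 0% = DMSO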
# NPY Y1 blocker: antagonists of human neuropeptide Y receptor Y1; HEK293-CNG Y1 cells, membrane potential fluorescence; NPY at EC95, then isoproterenol; actives 1% (n = 200,000); inhibition, % at 3.6 µM; P25929;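 active = inhibition above the campaign mean inhibition of all tested compounds plus 3 SD, cut at about 20% in these data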;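 also: 0% = DMSO wells given NPY plus isoproterenol and 100% = isoproterenol alone without NPY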
#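 Test system – HEK293 Y1/CNG channel cell line · Also added – NPY agonist 25 nM, then isoproterenol 1 µM plus Ro 20-1724 25 µM · Compound dosing – one concentration, 3.6 µM, in 0.4% DMSO · Schedule – compound incubation 1 h at room temperature, readout 45 min post-stimulation · Technique – fluorescence, membrane potential probe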
# NPY-Y2 antag: antagonists of human neuropeptide Y receptor Y2 | P49146 | inhibition, % at 2.7 µM | NPY-Y2 expressing cells, antagonist mode | AID 793 | actives 0.99% (n = 140,000); in the data active = inhibition above about 17%;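 also: 0% = vehicle with agonist challenge and 100% = reference antagonist with challenge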
# NPY2 pot ag: potentiators or agonists of human neuropeptide Y receptor Y2; P49146; cells expressing NPY-Y2, potentiator/agonist read-out; activation, % at 3.6 µM; actives 0.45% (n = 220,000); AID 1359; in the data active = activation above about 27%;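 also: cells stimulated with NPY near EC25 plus isoproterenol at EC100; 0% = vehicle plus submaximal agonist and 100% = vehicle plus saturating agonist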
# Wee1 degr conf: human Wee1 degradation inhibition, confirmation | shares compounds with Wee1 degr inh | HeLa Luc-Wee1K328M degradation, luminescence; vehicle 0%, proteasome-blocked wells 100% | activation, % at 5 µM | actives 4% (n = 1,100) | AID 1410; in the data active = activation above about 8.9%
# * = called active by the depositor; . = no result shown.
SMILES,Wee1 degr inh,NPY1 pot ag,Hsp70 act,NPY Y1 blocker,NPY-Y2 antag,NPY2 pot ag,Wee1 degr conf
COC(=O)c1nn(-c2ccccc2)c2nnc(Cc3ccc(C)cc3)c(=O)n12,-1,0,0,3,1,-2,.
CC1N(C)c2cc(NC(=O)c3ccco3)ccc2C1(C)C (stereo not given),4,-26,0,8,13,-15,.
Cn1cccc1/C=C1\SC(=Nc2ccccc2)NC1=O,19*,7,.,.,.,-11,14*
CC(C)C(O)(C#CCN1CCCCC1)c1ccccc1 (stereo not given),12*,-1,0,-2,3,11,2
CCOC(=O)c1sc(SC)c2c1CCCC2=O,0,2,.,.,.,-25,.
CC(C)(C)NC(=O)NCCc1ccccc1,13*,8,.,.,.,9,-1
CCCCOc1ccc(OC(=O)Nc2cc(Cl)ccc2OC)cc1,1,-17,.,.,.,-24,.
O=C(CSc1nnc(-c2ccncc2)n1CCc1ccccc1)N1CCCC1,12*,9,.,.,.,-5,4
O=C(CSc1nc2ccccc2c(=O)n1-c1ccc(F)cc1)Nc1ccc(Cl)c(S(=O)(=O)N2CCOCC2)c1,14*,-29,0,6,2,-11,4
COC(CNC(=O)c1cccc(-n2c(=S)[nH]c3cc(Cl)ccc3c2=O)c1)OC,3,7,0,4,.,7,.
C(=C\c1ccccc1)/CSc1nnc(-c2cccnc2)o1,-1,-31,0,11,7,-22,.
CCOC(=O)COc1ccc2c(=O)cc(-c3ccccc3)oc2c1,0,-11,.,.,.,1,.
CNC(=O)c1ccc(OCc2ccccc2)c(OC)c1,-2,-29,0,-2,1,-4,.
Cc1cc(-c2nnc(-c3cccc(Cl)c3)o2)no1,18*,-3,.,.,.,-30,2
c1ccc(CSc2ncnc3c2cnn3-c2ccccc2)cc1,3,-5,0,-5,1,7,.
CC(C)(C)C(=O)Cn1ncc(NC2CC2)c(Br)c1=O,-1,-23,0,0,1,-13,.
CCN(CC)C(=O)c1sc2c(c1C)c(=O)n(-c1ccc(OC)cc1OC)c(=O)n2CC(=O)c1ccccc1,12*,-16,0,0,.,-8,-1
Cc1ccc(N2CCN(C(=O)N3CCOCC3)CC2)cc1C,12*,-4,0,1,.,1,6
Cc1ccc(NC(=O)COC(=O)[C@H](C)N2C(=O)C3CC=CCC3C2=O)cc1S(=O)(=O)N(C)C (stereo not given in full),14*,-3,0,-2,.,7,4
C(=N\Nc1nc2ccccc2[nH]1)/c1ccc2c(c1)OCCO2,11*,-9,.,.,.,-8,0
O=C(O)Cn1c(CCS(=O)(=O)c2ccc(Br)cc2)nc2ccccc21,13*,-11,0,0,.,-10,-1
CC(=O)N1C(C)(C)CC(=NOC(=O)c2ccc(C)cc2)CC1(C)C,0,12,0,-3,.,-4,.
Cc1ccc(OCCOCCN(C)C)c(Cl)c1,3,2,0,4,3,10,.
Cc1ccc(C#N)c(SCc2ccccc2F)n1,11*,-23,.,.,.,-11,3
O=C(Cc1ccccc1)Nc1ccccc1N1CCOCC1,21*,-14,0,5,4,-2,1
SMILES,Wee1 degr inh,NPY1 pot ag,Hsp70 act,NPY Y1 blocker,NPY-Y2 antag,NPY2 pot ag,Wee1 degr conf
C/C(=N\NC(=O)c1nc2ccccn2c1C)c1ccc2c(c1)OCO2,12*,-3,0,1,4,-2,4
COC(=O)C1C2CCC(C2)C1C(=O)OCC(=O)c1ccccc1 (stereo not given),-1,-4,0,-5,1,5,.
O=C(NC1CCCCC1)c1cc(Cl)ccc1[N+](=O)[O-],16*,5,0,3,-1,8,0
CCOc1ccc(-c2cc(C(=O)NN3CCN(C)CC3)c3cc(Cl)ccc3n2)cc1,11*,-19,0,11,3,-20,1
Cc1cccc(CCNC(=O)COc2cc(=O)n(C)c3ccccc23)c1,11*,-7,0,4,.,-8,-1
CCCc1cc(=O)n2[nH]c(NCc3c(F)cccc3Cl)nc2n1,-1,9,0,7,3,6,.
COc1cccc(C2=CC(c3cccc(OC)c3OC)n3nnnc3N2)c1 (stereo not given),11*,-11,0,7,5,-14,12*
CCOc1ccc2nc(-c3ccc(OC)c(OC)c3)cc(C(=O)O)c2c1,-1,-11,0,5,3,-22,.
CCc1nc2ccccc2c(C(=O)NCc2ccccc2)c1C,2,-16,0,-1,.,-16,.
O=c1cc(NCc2ccccc2)nc2ccccn12,12*,10,0,-2,.,18,0
COc1ccc(Br)cc1/C(C)=N/NC1=NCCN1,2,6,0,-1,9,10,.
COc1cc(C2=Nc3ccc(Br)cc3C(c3ccccc3)N2CC(=O)NN)cc(OC)c1OC (stereo not given),-2,9,.,.,.,13,.
COc1ccc(N(C)C(=O)c2oc(=O)c3ccccc3c2-c2ccc(C)cc2)c(OC)c1,2,-37,.,.,.,-59,.
NC(=O)c1nnsc1Sc1c(C(N)=O)nnn1-c1cccc(N)c1,6,12,0,-5,.,8,.
CCCOc1ccc(CCC(=O)N/N=C/c2ccncc2)cc1,2,8,.,.,.,-2,.
NC(N)=NS(=O)(=O)c1ccc(N)cc1,11*,-3,0,-4,4,-4,1
Cc1ccnc(NC(=O)CCCOc2cc(=O)n(C)c3ccccc23)c1,14*,6,4,2,0,-10,46*
Cc1ccccc1C(=O)NNc1ccc(-c2csnn2)cc1,-2,10,.,.,.,3,.
O=C(NCCCCNC(=O)C1CCCC1)C1CCCC1,-1,-12,0,-1,0,0,.
COc1cc2c3c(c1OC)C1(C=CC(=NNC(N)=O)C=C1)CC3N(C(C)=O)CC2 (stereo not given),-2,-11,-1,5,-2,14,.
O=C(OCC(=O)c1ccccc1Cl)c1cnccn1,12*,-8,0,-2,-2,-11,-6
O=S(=O)(c1ccc(S(=O)(=O)N(Cc2ccco2)Cc2ccccc2Cl)cc1)N1CCCC1,27*,-29,0,3,5,-15,2

# Screens from PubChem.
